Laboratory results: PubChem BioAssay
Results filed as inconclusive are left out.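 Rule for the calls, unless noted: active = viability at or below 27.92% in each of two runs, the all-compound median minus 4 SD; inconclusive = no clear call, values can overlap the other calls; inactive = the rest.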

Tests used:
[1] = S. cerevisiae growth inhibition in permissive medium (OD615), pilot counter-assay for S. cerevisiae lifespan shortening project, permissive growth control (AID 705;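 active = growth inhibition above 25% in both replicates, a cutoff set 3 SD above the mean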); settings: OD615, 24 h, at 10 µM, active compounds read high
Outline: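 System – S. cerevisiae with engineered DeaD lifespan system · Buffer or medium – SC raffinose/galactose permissive medium · Schedule – cells pre-grown 4 h, then 24 h compound exposure, 30 °C humidified · Technique – culture turbidity as optical density at 615 nm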

[2] = S. cerevisiae growth inhibition in restrictive medium, OD615, pilot screen, restrictive growth control, yeast lifespan reduction project (AID 706;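 active = growth inhibition above a set limit, 3 SD over mean compound inhibition, in both replicates, cut at about 43% in these data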;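 note: modified DeaD lifespan yeast strain shifted to restrictive glucose medium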); settings: OD615, 48 h, at 10 µM, active compounds read high
Outline: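 Material: engineered S. cerevisiae DeaD strain / Medium: glucose-based CSMM-D restrictive medium / Compound: single dose of 10 µM compound final, 0.25% DMSO / Timing: 4 h pre-incubation, 48 h exposure at 30 °C / Technique: OD615 absorbance reading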

[3] = doxorubicin toxicity protection in MRP-1 cells – H69AR cells, CellTiter-Glo, duplicate, MRP-1 activator project, pilot screen (AID 807;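 active = viability increase at or above a cutoff of the median across tested compounds plus 3 SD, cut at about 8.5% in these data, passing the limit was not always enough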;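 note: compound pretreatment 18-22 h then 72 h combined with doxorubicin; 0% = doxorubicin alone and 100% = vehicle without doxorubicin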); settings: H69AR viability with doxorubicin, CellTiter-Glo luminescence; at 10 µM; active compounds read high
[4] = viability of HCT116 without oncogenic beta-catenin – human colon tumor cells, pilot screen (AID 823;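 active = cell viability at or below a set limit in both duplicate runs, the limit being the all-compound median minus 4 SD, cut at about 23% in these data, passing the limit was not always enough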;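 note: 0% = wells killed by 20 µM Hyamine and 100% = untreated DMSO cell wells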); settings: HCT116 beta-catenin knockout viability, CellTiter-Glo, 60 h; at 10 µM; active compounds read low
[5] = viability of PTEN-null HCT116 cells – cell-based, HCT116 clonal line, CellTiter-Glo, pilot screen (AID 824); settings: HCT116 PTEN-deleted viability, 60 h, at 10 µM, active compounds read low;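 note: 0% = 20 µM Hyamine control and 100% = vehicle cell control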
[6] = RAM pathway blockade in budding yeast – dse1pr::URA3 reporter, 5-FOA selection, pilot screen (AID 869;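 active = inhibition over a set limit, the all-compound mean plus 3 SD, in both replicate runs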;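 note: 0% = DMSO wells with no growth and 100% = 10 µM 1-NA-PP1 with full growth; RAM network block rescues cells from 5-FOA so hits raise OD615 growth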); settings: S. cerevisiae dse1pr::URA3 5-FOA growth, OD615, 2 d; at 10 µM; active compounds read high; strain carries analog-sensitive mutant Cbk1 kinase
[7] = RAM signaling pathway blockade in yeast – S. cerevisiae, Pdr1DBD-CYC8 efflux-inhibited sensitized strain, primary screen (AID 1298;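 active = RAM network inhibition above 8.4% in each of two replicates, 3 SD over the compound average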;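 note: 0% = DMSO untreated cells without growth and 100% = 10 µM 1-NA-PP1 full growth; higher means more yeast growth rescued from 5-FOA killing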); settings: S. cerevisiae cbk1-as DSE1-URA3 strain, 5-FOA growth OD615, 2 d; at 50 µM; active compounds read high

COC(=O)c1ccc(NS(=O)(=O)c2ccc3c(c2)oc(=O)n3C)cc1
inactive: growth inhibition [1] -4.12% | growth inhibition [2] -3.33% | viability increase [3] 1.49% | viability [4] 103% | viability [5] 96.4% | inhibition [6] 0.69% | RAM network inhibition [7] 7.21%

Cc1csc(NC(=O)CNS(=O)(=O)c2cccs2)n1
inactive: growth inhibition [1] -4.12% | growth inhibition [2] -18.9% | viability increase [3] -2.55% | viability [4] 93.4% | viability [5] 86.8% | inhibition [6] 0.795% | RAM network inhibition [7] 2.18%

Cc1ccc2c(CC(=O)O)coc2c1
inactive: growth inhibition [1] -5.59% | growth inhibition [2] 27.6% | viability increase [3] -0.46% | viability [4] 89.3% | viability [5] 97.5% | inhibition [6] -0.825% | RAM network inhibition [7] -1.05%

CCN(CCNC(=O)C1CCCN(S(=O)(=O)c2cnc[nH]2)C1)c1ccccc1 (stereo not drawn)
inactive: growth inhibition [1] -0.145% | growth inhibition [2] -6.85% | viability increase [3] -0.77% | viability [4] 106% | viability [5] 101% | inhibition [6] 0.775% | RAM network inhibition [7] 3.46%

COCCN(C(=O)Nc1ccccc1)C(C)c1cccnc1 (stereo not drawn)
inactive: growth inhibition [1] 9.6% | growth inhibition [2] -1.42% | viability increase [3] -2.41% | viability [4] 93.5% | viability [5] 97.5% | inhibition [6] 1.54% | RAM network inhibition [7] -1.08%

CCOC(=O)N1CCC(NC(=O)CN2C(=O)CSc3ncccc32)CC1
inactive: growth inhibition [1] 0.38% | growth inhibition [2] -5.29% | viability increase [3] -0.23% | viability [4] 104% | viability [5] 99% | inhibition [6] 2.81% | RAM network inhibition [7] 1.48%

Cc1ccc(N(CC(=O)NC2CCC(C)CC2)S(=O)(=O)c2cccnc2)cc1 (stereo not drawn)
inactive: growth inhibition [1] 4.48% | growth inhibition [2] 8.91% | viability increase [3] 0.07% | viability [4] 98.3% | viability [5] 98.1% | inhibition [6] 1.15% | RAM network inhibition [7] -1.86%

Cc1nnc2ccc(N3CCN(C(=O)c4ccccc4)CC3)nn12
inactive: growth inhibition [1] -4.49% | growth inhibition [2] 5.48% | viability increase [3] 0.13% | viability [4] 98.9% | viability [5] 95.2% | inhibition [6] 1.42% | RAM network inhibition [7] 2.92%

COc1ccc(C2N(c3ccc(Cl)cc3)C(=O)C3CCCN32)cc1 (stereo not drawn)
inactive: growth inhibition [1] 1.46% | growth inhibition [2] 0.035% | viability increase [3] 0.55% | viability [4] 101% | viability [5] 99.9% | inhibition [6] 0.915% | RAM network inhibition [7] 0.88%

Cc1ccc(N2C(=O)c3oc4ccccc4c(=O)c3C2c2cccnc2)nc1 (stereo not drawn)
inactive: growth inhibition [1] -12.7% | growth inhibition [2] -4.26% | viability increase [3] 0.88% | viability [4] 99.3% | viability [5] 102% | inhibition [6] 1.04% | RAM network inhibition [7] 5.38%

CC(=O)N1CCC(N(CCCOC(C)C)C(=O)Nc2ccc(Cl)cc2)CC1
inactive: growth inhibition [1] -2.75% | growth inhibition [2] 0.145% | viability increase [3] -0.86% | viability [4] 93% | viability [5] 95.9% | inhibition [6] 0.365% | RAM network inhibition [7] 3.16%

CCC(C)[C@@H](C(=O)Nc1ccc(OC)c(OC)c1)N1Cc2ccccc2C1=O (stereo partly drawn)
inactive: growth inhibition [1] -13.5% | growth inhibition [2] -13.6% | viability increase [3] -2.11% | viability [4] 91.8% | viability [5] 82.8% | inhibition [6] 2.65% | RAM network inhibition [7] 2.81%

CCc1ccc(Nc2cc(C)nc3nc(C)nn23)cc1
inactive: growth inhibition [1] -16.8% | growth inhibition [2] -7.12% | viability increase [3] -4.04% | viability [4] 96.8% | viability [5] 96% | inhibition [6] 1.99% | RAM network inhibition [7] 4.01%

CC(=O)c1ccc(NC(=O)C2CCCN2S(=O)(=O)c2ccc(F)cc2)cc1 (stereo not drawn)
inactive: growth inhibition [1] -5.81% | growth inhibition [2] 0.06% | viability increase [3] 0.59% | viability [4] 98.5% | viability [5] 96.2% | inhibition [6] 2.9% | RAM network inhibition [7] 1.64%

O=C(NCc1cn2ccsc2n1)c1c(F)cccc1Cl
inactive: growth inhibition [1] -10.2% | growth inhibition [2] -8.81% | viability increase [3] 1.01% | viability [4] 107% | viability [5] 99.6% | inhibition [6] 0.93% | RAM network inhibition [7] 2.61%

CCc1cc(C(=O)Nc2ccccc2)cs1
inactive: growth inhibition [1] -8.2% | growth inhibition [2] 4.65% | viability increase [3] -0.18% | viability [4] 82.8% | viability [5] 90.9% | inhibition [6] 2.13% | RAM network inhibition [7] -2.13%

O=C(CSc1nccn1-c1cccc(Cl)c1)Nc1ccc2c(c1)OCCO2
inactive: growth inhibition [1] -11.7% | growth inhibition [2] 2.4% | viability increase [3] 6.11% | viability [4] 101% | viability [5] 93% | inhibition [6] 2.52% | RAM network inhibition [7] 3.35%

CCOC(=O)Cc1csc(SCn2nnc3ccccc3c2=O)n1
inactive: growth inhibition [1] -8.4% | growth inhibition [2] -9.13% | viability increase [3] 0.7% | viability [4] 94.8% | viability [5] 94.8% | inhibition [6] 2.31% | RAM network inhibition [7] 1.31%

C/C(=C1\SC(N2CCOCC2)=NC1=O)c1ccccc1
inactive: growth inhibition [1] -19.6% | growth inhibition [2] -10.6% | viability increase [3] -2.49% | viability [4] 97% | viability [5] 102% | inhibition [6] 0.76% | RAM network inhibition [7] 1.09%

O=C(CN1CCOc2ccccc21)NC1CC1
inactive: growth inhibition [1] -8.82% | growth inhibition [2] 8.71% | viability increase [3] -3.71% | viability [4] 88.1% | viability [5] 98.8% | inhibition [6] 1.16% | RAM network inhibition [7] -0.26%

C=CCNc1nc2c(c(=O)[nH]c(=O)n2C)n1Cc1cccc(C)c1
inactive: growth inhibition [1] 2.89% | growth inhibition [2] 2.92% | viability increase [3] -1.47% | viability [4] 102% | viability [5] 87.5% | inhibition [6] 2.04% | RAM network inhibition [7] 5.89%

CN(C)S(=O)(=O)c1ccc(C(=O)Nc2ccccn2)cc1
inactive: growth inhibition [1] -10.3% | growth inhibition [2] -19.3% | viability increase [3] -0.7% | viability [4] 96.6% | viability [5] 89.2% | inhibition [6] 1.31% | RAM network inhibition [7] -1.36%

CCOc1ccccc1C(=O)NC1CCN(Cc2nnnn2C2CCCC2)CC1
inactive: growth inhibition [1] -6.12% | growth inhibition [2] -7.94% | viability increase [3] -1.67% | viability [4] 102% | viability [5] 98.9% | inhibition [6] 0.9% | RAM network inhibition [7] 1.76%

O=C1CC(N2CCN(c3nc4ccccc4s3)CC2)C(=O)N1c1ccc(F)cc1 (stereo not drawn)
inactive: growth inhibition [1] 0.4% | growth inhibition [2] 0.52% | viability increase [3] 6.28% | viability [4] 88.7% | viability [5] 94.3% | inhibition [6] 1.54% | RAM network inhibition [7] 3.67%
